In brackets after ≈: the same amount, converted by molar mass.
How the values were obtained:
[1] = test system: Mycolicibacterium smegmatis; test: Anti-tubercular activity against Mycobacterium smegmatis MC2 155 ATCC 700084 after 3 days by microdilution method; format: functional; details: MC2 155 ATCC 700084, 72 h
Outline: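 M. smegmatis mc2155 grown in MB7H9 + 10% OADC at 37 °C with shaking to OD600 0.8. Inoculum set to 0.5 McFarland, diluted 1:100, and mixed 1:1 with two-fold serial dilutions in MB7H9. Plates incubated 3 days at 37 °C with growth and sterility controls. MIC taken as the lowest concentration with no visible growth.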

[2] = test system: Mycobacterium tuberculosis; test: Anti-tubercular activity against Mycobacterium tuberculosis H37Rv ATCC 27294T after 7 days by mircodilution method; format: functional; details: 168 h
Outline: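 H37Rv grown static in MB7H9 + 10% OADC at 37 °C to OD600 0.8, then diluted to about 10^5 cells/ml. Mixed 1:1 with two-fold serial dilutions in MB7H9/OADC and incubated 7 days at 37 °C. MTT added to final 2.5% and plates incubated overnight. MIC is the lowest concentration with no colour change. Run in triplicate.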

[3] = Cytotoxicity against human MDM assessed as cell viability after 3 days by Alamar blue dye-based fluorocytometric analysis relative to control; details: 72 h

Compound	MIC [1] [µg/mL]	MIC [2] [µg/mL]	IC50 [3] [µg/mL]
CCOC(=O)CC(=O)CSc1nnc(COc2ccccc2C2=NOC(c3ccc(Cl)cc3Cl)C2)n1NC(C)=O (stereo unspecified)	512 (≈ 844 µM)	–	–
NNC(=O)c1ccncc1 [ISONIAZID]	–	0.1 (≈ 0.729 µM)	–
CCOC(=O)CC(=O)CSc1nnc(COc2ccccc2C2=NOC(c3ccc(Cl)cc3Cl)C2)n1NC(=O)c1ccccc1 (stereo unspecified)	512 (≈ 766 µM)	–	–
C=CCSc1nnc(COc2ccccc2C2=NOC(c3ccc(Cl)cc3Cl)C2)n1NC(C)=O (stereo unspecified)	256 (≈ 494 µM)	–	–
CCSc1nnc(COc2ccccc2C2=NOC(c3ccc(Cl)cc3Cl)C2)n1NC(=O)c1ccccc1 (stereo unspecified)	4 (≈ 7.04 µM)	–	1.8 (≈ 3.17 µM)
CSc1nnc(COc2ccccc2C2=NOC(c3ccc(Cl)cc3Cl)C2)n1NC(C)=O (stereo unspecified)	32 (≈ 65 µM)	–	2.7 (≈ 5.48 µM)
CC(C)CSc1nnc(COc2ccccc2C2=NOC(c3ccc(Cl)cc3Cl)C2)n1NC(=O)c1ccccc1 (stereo unspecified)	512 (≈ 858 µM)	–	–
CCOC(=O)CSc1nnc(COc2ccccc2C2=NOC(c3ccc(Cl)cc3Cl)C2)n1NC(=O)c1ccccc1 (stereo unspecified)	64 (≈ 102 µM)	–	–
C/C=C/Sc1nnc(COc2ccccc2C2=NOC(c3ccc(Cl)cc3Cl)C2)n1NC(C)=O (stereo unspecified)	512 (≈ 988 µM)	–	–
O=C(Nn1c(S)nnc1COc1ccccc1C1=NOC(c2ccc(Cl)cc2Cl)C1)c1ccccc1 (stereo unspecified)	32 (≈ 59.2 µM)	–	1.7 (≈ 3.15 µM)
CCCCSc1nnc(COc2ccccc2C2=NOC(c3ccc(Cl)cc3Cl)C2)n1NC(=O)CCl (stereo unspecified)	32 (≈ 56.2 µM)	–	2.8 (≈ 4.92 µM)
Nn1c(S)nnc1COc1ccccc1C1=NOC(c2ccc(Cl)cc2Cl)C1 (stereo unspecified)	2 (≈ 4.58 µM)	–	87.3 (≈ 200 µM)
CCOC(=O)CSc1nnc(COc2ccccc2C2=NOC(c3ccc(Cl)cc3Cl)C2)n1NC(C)=O (stereo unspecified)	> 64	–	–
CCCCSc1nnc(COc2ccccc2C2=NOC(c3ccc(Cl)cc3Cl)C2)n1NC(=O)c1ccccc1 (stereo unspecified)	64 (≈ 107 µM)	–	2.5 (≈ 4.19 µM)
CC(C)CSc1nnc(COc2ccccc2C2=NOC(c3ccc(Cl)cc3Cl)C2)n1NC(=O)CCl (stereo unspecified)	1020 (≈ 1800 µM)	–	–
C/C=C/Sc1nnc(COc2ccccc2C2=NOC(c3ccc(Cl)cc3Cl)C2)n1NC(=O)CCl (stereo unspecified)	> 512	–	–
CC(=O)Nn1c(COc2ccccc2C2=NOC(c3ccc(Cl)cc3Cl)C2)nnc1Sc1ccccc1 (stereo unspecified)	> 512	–	–
CC(=O)Nn1c(S)nnc1COc1ccccc1C1=NOC(c2ccc(Cl)cc2Cl)C1 (stereo unspecified)	8 (≈ 16.7 µM)	–	1.3 (≈ 2.72 µM)

Compound	MIC [1] [µg/mL]	MIC [2] [µg/mL]	IC50 [3] [µg/mL]
CSc1nnc(COc2ccccc2C2=NOC(c3ccc(Cl)cc3Cl)C2)n1NC(=O)c1ccccc1 (stereo unspecified)	32 (≈ 57.7 µM)	–	2.2 (≈ 3.97 µM)
CSc1nnc(COc2ccccc2C2=NOC(c3ccc(Cl)cc3Cl)C2)n1NC(=O)CCl (stereo unspecified)	32 (≈ 60.7 µM)	–	2.7 (≈ 5.12 µM)
CCSc1nnc(COc2ccccc2C2=NOC(c3ccc(Cl)cc3Cl)C2)n1NC(=O)CCl (stereo unspecified)	512 (≈ 947 µM)	–	–
CCCCSc1nnc(COc2ccccc2C2=NOC(c3ccc(Cl)cc3Cl)C2)n1NC(C)=O (stereo unspecified)	32 (≈ 59.9 µM)	–	2.6 (≈ 4.86 µM)
CC(=O)Nn1c(COc2ccccc2C2=NOC(c3ccc(Cl)cc3Cl)C2)nnc1SCC(C)C (stereo unspecified)	> 256	–	–
O=C(Nn1c(COc2ccccc2C2=NOC(c3ccc(Cl)cc3Cl)C2)nnc1Sc1ccccc1)c1ccccc1 (stereo unspecified)	256 (≈ 415 µM)	–	–
CCOC(=O)CC(=O)CSc1nnc(COc2ccccc2C2=NOC(c3ccc(Cl)cc3Cl)C2)n1NC(=O)CCl (stereo unspecified)	128 (≈ 200 µM)	–	–
NCC[C@H](O)C(=O)N[C@@H]1C[C@H](N)[C@@H](O[C@H]2O[C@H](CN)[C@@H](O)[C@H](O)[C@H]2O)[C@H](O)[C@H]1O[C@H]1O[C@H](CO)[C@@H](O)[C@H](N)[C@H]1O [AMIKACIN]	–	2 (≈ 3.42 µM)	–
C/C=C/Sc1nnc(COc2ccccc2C2=NOC(c3ccc(Cl)cc3Cl)C2)n1NC(=O)c1ccccc1 (stereo unspecified)	128 (≈ 221 µM)	–	–
C=CCSc1nnc(COc2ccccc2C2=NOC(c3ccc(Cl)cc3Cl)C2)n1NC(=O)CCl (stereo unspecified)	256 (≈ 463 µM)	–	–
C=CCSc1nnc(COc2ccccc2C2=NOC(c3ccc(Cl)cc3Cl)C2)n1NC(=O)c1ccccc1 (stereo unspecified)	128 (≈ 221 µM)	–	–
CO[C@H]1/C=C/O[C@@]2(C)Oc3c(C)c(O)c4c(O)c(c(/C=N/N5CCN(C)CC5)c(O)c4c3C2=O)NC(=O)/C(C)=C\C=C\[C@H](C)[C@H](O)[C@@H](C)[C@@H](O)[C@@H](C)[C@H](OC(C)=O)[C@@H]1C [RIFAMPIN]	–	1 (≈ 1.22 µM)	–
CCOC(=O)CSc1nnc(COc2ccccc2C2=NOC(c3ccc(Cl)cc3Cl)C2)n1NC(=O)CCl (stereo unspecified)	128 (≈ 214 µM)	–	–
CC[n+]1c(-c2ccccc2)c2cc(N)ccc2c2ccc(N)cc21.[Br-] [HOMIDIUM BROMIDE]	–	12.5	–
O=C(CCl)Nn1c(S)nnc1COc1ccccc1C1=NOC(c2ccc(Cl)cc2Cl)C1 (stereo unspecified)	16 (≈ 31.2 µM)	–	3.2 (≈ 6.24 µM)
O=C(CCl)Nn1c(COc2ccccc2C2=NOC(c3ccc(Cl)cc3Cl)C2)nnc1Sc1ccccc1 (stereo unspecified)	128 (≈ 217 µM)	–	–
CC1COc2c(N3CCN(C)CC3)c(F)cc3c(=O)c(C(=O)O)cn1c23 (stereo unspecified) [OFLOXACIN]	–	2 (≈ 5.53 µM)	–

— ChEMBL document CHEMBL3758168, “Hybrid triazoles: Design and synthesis as potential dual inhibitor of growth and efflux inhibition in tuberculosis” (Eur J Med Chem, 2016)
